Consider 19 compounds from ChEMBL document CHEMBL1155916, “Fluorinated phenylcyclopropylamines. Part 5: Effects of electron-withdrawing or -donating aryl substituents on the inhibition of monoamine oxidases A and B by 2-aryl-2-fluoro-cyclopropylamines” (Bioorg Med Chem, 2008).

Series [1] concerns the target T1, Amine oxidase [flavin-containing] A (Homo sapiens, UniProt P21397).
T1 sequence (P21397 whole entry): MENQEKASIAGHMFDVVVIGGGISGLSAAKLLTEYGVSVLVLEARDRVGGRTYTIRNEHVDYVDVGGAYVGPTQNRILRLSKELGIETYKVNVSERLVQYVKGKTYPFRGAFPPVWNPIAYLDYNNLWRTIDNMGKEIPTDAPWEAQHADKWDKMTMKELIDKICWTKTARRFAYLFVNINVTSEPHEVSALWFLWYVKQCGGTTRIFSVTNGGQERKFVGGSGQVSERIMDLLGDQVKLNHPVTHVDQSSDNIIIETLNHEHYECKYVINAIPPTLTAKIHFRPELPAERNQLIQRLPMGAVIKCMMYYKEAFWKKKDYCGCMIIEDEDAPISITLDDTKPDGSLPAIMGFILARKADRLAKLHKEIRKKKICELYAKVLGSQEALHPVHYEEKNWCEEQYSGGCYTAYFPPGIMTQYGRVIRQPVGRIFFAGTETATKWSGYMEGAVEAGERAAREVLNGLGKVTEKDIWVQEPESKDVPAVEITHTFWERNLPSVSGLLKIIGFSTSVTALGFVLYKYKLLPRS
The series can be described thus: Inhibition of human recombinant MAOA. The essentials: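 Recombinant human mitochondrial MAO A, desalted into 50 mM K phosphate pH 7.2 with 0.8% octyl-glucoside. Enzyme (4.4 µg) preincubated 10 min at 10 °C with varying inhibitor concentrations (DMSO) in substrate-free mix: 50 mM K phosphate pH 7.2, 0.5% reduced Triton X-100, 6% DMSO.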

The species entered for series [2] is Homo sapiens. The series can be described thus: Selectivity for human recombinant MAOA over human recombinant MAOB.
Series [3] has as its target T2, Amine oxidase [copper-containing] 3 (Rattus norvegicus, UniProt O08590).
T2 sequence (O08590 whole entry): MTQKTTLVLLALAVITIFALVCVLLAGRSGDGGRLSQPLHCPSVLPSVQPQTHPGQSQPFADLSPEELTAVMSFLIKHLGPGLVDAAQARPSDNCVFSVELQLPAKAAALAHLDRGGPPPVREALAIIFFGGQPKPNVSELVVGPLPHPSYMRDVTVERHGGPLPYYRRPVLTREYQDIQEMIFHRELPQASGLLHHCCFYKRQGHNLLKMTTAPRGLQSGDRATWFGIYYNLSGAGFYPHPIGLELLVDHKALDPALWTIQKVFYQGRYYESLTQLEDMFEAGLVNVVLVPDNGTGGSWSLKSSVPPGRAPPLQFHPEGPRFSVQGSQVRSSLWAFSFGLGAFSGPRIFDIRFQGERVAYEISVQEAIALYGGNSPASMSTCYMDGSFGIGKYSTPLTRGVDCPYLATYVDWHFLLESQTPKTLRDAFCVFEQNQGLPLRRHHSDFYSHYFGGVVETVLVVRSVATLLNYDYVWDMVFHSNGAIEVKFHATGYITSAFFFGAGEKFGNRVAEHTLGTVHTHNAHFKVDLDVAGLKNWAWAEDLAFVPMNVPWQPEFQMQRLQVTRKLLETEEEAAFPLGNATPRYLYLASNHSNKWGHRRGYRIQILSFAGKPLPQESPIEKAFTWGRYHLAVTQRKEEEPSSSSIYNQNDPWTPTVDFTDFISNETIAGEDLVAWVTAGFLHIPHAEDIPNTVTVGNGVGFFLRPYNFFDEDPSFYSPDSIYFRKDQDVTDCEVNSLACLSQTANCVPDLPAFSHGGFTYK
The series can be described thus: Inhibition of rat CAO.

The nature of series [4]: Inhibition of tyramine oxidase.
Series [5] has as its target T3, Amine oxidase [flavin-containing] B (Homo sapiens, UniProt P27338).
T3 sequence (P27338 whole entry): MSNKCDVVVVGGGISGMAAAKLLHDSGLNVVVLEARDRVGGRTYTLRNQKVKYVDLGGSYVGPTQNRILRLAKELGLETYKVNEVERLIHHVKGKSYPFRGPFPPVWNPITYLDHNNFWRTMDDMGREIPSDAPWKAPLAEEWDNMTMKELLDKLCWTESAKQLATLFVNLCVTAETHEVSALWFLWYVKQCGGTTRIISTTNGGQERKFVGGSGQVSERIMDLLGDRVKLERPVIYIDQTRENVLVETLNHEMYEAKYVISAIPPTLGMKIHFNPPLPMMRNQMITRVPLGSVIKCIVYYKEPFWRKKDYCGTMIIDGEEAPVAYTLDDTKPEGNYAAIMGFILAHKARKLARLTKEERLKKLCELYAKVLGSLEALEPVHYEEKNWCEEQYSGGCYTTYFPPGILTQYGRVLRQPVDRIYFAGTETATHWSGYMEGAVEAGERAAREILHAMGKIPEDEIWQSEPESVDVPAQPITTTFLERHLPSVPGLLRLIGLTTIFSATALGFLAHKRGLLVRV
The series can be described thus: Inhibition of human recombinant MAOB. The essentials:
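Recombinant human mitochondrial MAO B was gel-filtered into 50 mM K phosphate pH 7.2 with 0.8% octyl-glucoside. Enzyme (7.0 µg) was held 10 min at 10 °C with varying inhibitor concentrations (DMSO) in 0.1 M K phosphate pH 7.2, 6% DMSO, without substrate. The reaction was started with 1 mM benzylamine, and benzaldehyde formation was read at 250 nm at 25 °C.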

For series [6], the species on record is Homo sapiens. Briefly: Selectivity for human recombinant MAOB over human recombinant MAOA.
The nature of series [7]: Dissociation constant, pKa by titrimetric method. Type of series: physicochemical. The essentials:
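Titration in 0.1 M KNO₃ at 21 °C.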

Series [8] is filed under the species Homo sapiens. Briefly: Selectivity for human recombinant MAOA over human recombinant MAOB.
A short description of series [9]: Lipophilicity, log D at pH 7.4. The following applies: buffer. Type of series: physicochemical.

Turning to `COc1ccc(/C(=C\F)CN)cc1OC`, in series [1], the Ki stood at 231 µM. Moreover, the Ratio Ki in the series filed under Homo sapiens [2] came out at 100. In addition, in series [3], the half-maximal inhibitory concentration (IC50) turned out to be 0.006 µM.

With `NC[C@@]1(c2ccccc2)C[C@@H]1F`, the IC50 was found to be 320 µM in [1] (read-out: IC50) and 12 µM in [4].

Regarding `N[C@]1(c2ccccc2)C[C@]1(F)c1ccccc1` (racemic), the values for the 50% inhibitory concentration (IC50) in [1] (read-out: IC50) and in series [5] were 10 µM and 20 µM, respectively. The Ratio IC50 in the series listed under Homo sapiens [6] worked out at 2. In series [7], this compound returned a pKa of 5.8.

Take `N[C@@H]1C[C@]1(F)c1ccc(C(F)(F)F)cc1` (relative stereo): the Ratio IC50 in the series filed under Homo sapiens [8] worked out at 10.7. In addition, the results for the IC50 in [1] (read-out: IC50) and in series [5] were 76 µM and 7.1 µM, respectively. This compound returned a pKa in [7] of 6.6. In series [9], this compound gave a logD of 3.13.

With `N[C@@H]1C[C@]1(F)c1ccc(F)cc1` (relative stereo), the Ratio IC50 in the series filed under Homo sapiens [8] was determined as 27. Also, the values for the concentration for half-maximal inhibition (IC50) in series [1] (read-out: IC50) and in [5] were 270 µM and 10 µM, respectively. The pKa in series [7] came out at 6.88. Besides, in [9], the logD was found to be 2.14.

`N[C@H]1C[C@]1(F)c1ccc(F)cc1` (relative stereo): the IC50 was found to be 3.6 µM in series [1] (read-out: IC50) and 4.9 µM in series [5]. Moreover, the Ratio IC50 in the series filed under Homo sapiens [6] was found to be 1.4. The pKa in series [7] was 7.31. Moreover, in [9], the log distribution coefficient (logD) was 1.6.

For `Cc1ccc([C@@]2(F)C[C@H]2N)cc1` (relative stereo), the Ratio IC50 in the series listed under Homo sapiens [8] was 7.7. Besides, the IC50 turned out to be 230 µM in [1] (read-out: IC50) and 30 µM in [5]. Besides, the pKa in series [7] worked out at 7.04.

For `N[C@H]1C[C@]1(F)c1ccccc1` (relative stereo), the Ratio IC50 in the series filed under Homo sapiens [8] was 2. Moreover, the IC50 in [1] (read-out: IC50) amounted to 12 µM; in series [5] it was 6.4 µM. In [9], this compound had a logD of 1.53.

With `N[C@@H]1C[C@]1(F)c1ccc(Cl)cc1` (relative stereo), the Ratio IC50 in the series filed under Homo sapiens [8] came out at 18.5. Moreover, the IC50 in series [1] (read-out: IC50) turned out to be 89 µM; in series [5], 4.8 µM. Moreover, in series [7], the pKa turned out to be 6.81. Also, in [9], the logD was 2.66.

In the case of `COc1ccc([C@@]2(F)C[C@@H]2N)cc1` (relative stereo), the Ratio IC50 in the series filed under Homo sapiens [8] worked out at 2.8. The values for the IC50 in series [1] (read-out: IC50) and in [5] were 14 µM and 5.1 µM, respectively. Moreover, in series [7], the pKa was 7.5.

`N[C@H]1C[C@]1(F)c1ccc(Cl)cc1` (relative stereo): the IC50 in series [1] (read-out: IC50) is 1.6 µM; in [5], 3.7 µM. Also, in the series filed under Homo sapiens [6], the Ratio IC50 was determined as 2.3. The compound further showed a pKa in [7] of 7.19. Besides, the logD in series [9] was found to be 2.23.

As for `N[C@@H]1C[C@@H]1c1ccccc1` (relative stereo), the pKa in [7] is 8.47. Further, in series [9], the logD worked out at 1.41.

Take `N[C@H]1C[C@]1(F)c1ccc(C(F)(F)F)cc1` (relative stereo): the half-inhibitory concentration (IC50) was 0.8 µM in [1] (read-out: IC50) and 5.4 µM in series [5]. For the same compound, the Ratio IC50 in the series listed under Homo sapiens [6] stood at 6.8. This compound yielded a pKa in series [7] of 7. In addition, the logD in [9] came to 2.66.

On to `Cc1ccc([C@@]2(F)C[C@@H]2N)cc1` (relative stereo), for which the concentration for half-maximal inhibition (IC50) in [1] (read-out: IC50) and in [5] was 13 µM each time. For the same compound, the Ratio IC50 in the series listed under Homo sapiens [6] stood at 1. This compound came in with a pKa in series [7] of 7.41. For the same compound, in [9], the logD stood at 1.83.

Take `COc1ccc([C@@]2(F)C[C@H]2N)cc1` (relative stereo): in series [1] (human), the Activity result is “Not Active”. Also, the IC50 in series [5] turned out to be 18 µM.

As for `COc1ccc([C@@]2(F)C[C@@H]2N)cc1OC` (relative stereo), the IC50 in series [1] (read-out: IC50) amounted to 47 µM; in [5] it was 230 µM. Further, the Ratio IC50 in the series filed under Homo sapiens [6] was found to be 4.9. This compound yielded a pKa in series [7] of 7.4. In series [9], this compound showed a logD of 0.58.

In the case of `COc1ccc([C@@]2(F)C[C@H]2N)cc1OC` (relative stereo), the IC50 entry in series [1] is “Not Active”; in series [5], 470 µM.

For `N[C@@]1(c2ccccc2)C[C@@H]1F` (relative stereo), the Ratio IC50 in the series filed under Homo sapiens [6] was 100.

In the case of `N[C@@H]1C[C@]1(F)c1ccccc1` (stereo in doubt), the Ratio IC50 in the series filed under Homo sapiens [8] is 3.4. Also, the IC50 in series [1] (read-out: IC50) was determined as 65 µM; in series [5], 19 µM. In series [9], this compound displayed a log distribution coefficient (logD) of 1.78.

As a reminder, the Ki is a dissociation constant, usually derived from enzyme kinetics or from competition with a known ligand. The IC50 is the concentration that gives 50% inhibition. As a reminder, the pKa is the pH at which an ionisable group is half protonated. Read a low pKa as a group that gives up its proton readily. The term logD denotes lipophilicity at a set pH, counting ionised and neutral species. Low readings indicate lower lipophilicity, high ones higher lipophilicity.
